# PAX8 inh HTS = inhibitors of PAX8 transcriptional activity in RMG-I cells | RMG-I TPO-luciferase reporter, SteadyGlo, 24 h | hit rate 1.2% among 360,000 | inhibition, % at 12.6 µM;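 active = mean replicate inhibition at least 60% with every replicate also reaching 60%; inconclusive = only one of the two criteria is met; inactive = mean below 60% and not all replicates reaching 60%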;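 also: luciferase light reporting Pax8 driven TPO promoter activity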
# CDK5 inh = blocks human CDK5/p35 kinase activity | Q00535+Q15078 | Recombinant CDK5/p35, ADP-Glo luminescence, 60 min | inhibition, % at 10 µM | hit rate 0.01% among 330,000;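 active = highest replicate inhibition of at least 50% and at least 75% of replicates reaching 50%; inconclusive = only one of the two criteria met; inactive = both criteria failed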
# Target sequence (Q00535 whole entry, looked up): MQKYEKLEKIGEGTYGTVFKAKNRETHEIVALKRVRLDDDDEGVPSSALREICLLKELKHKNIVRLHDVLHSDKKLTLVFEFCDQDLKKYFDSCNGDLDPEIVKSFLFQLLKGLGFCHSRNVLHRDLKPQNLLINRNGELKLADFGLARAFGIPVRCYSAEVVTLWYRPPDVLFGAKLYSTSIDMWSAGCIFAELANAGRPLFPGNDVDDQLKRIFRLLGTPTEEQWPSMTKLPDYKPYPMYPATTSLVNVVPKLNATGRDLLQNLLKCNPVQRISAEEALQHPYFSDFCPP
# Target sequence (Q15078 whole entry, looked up): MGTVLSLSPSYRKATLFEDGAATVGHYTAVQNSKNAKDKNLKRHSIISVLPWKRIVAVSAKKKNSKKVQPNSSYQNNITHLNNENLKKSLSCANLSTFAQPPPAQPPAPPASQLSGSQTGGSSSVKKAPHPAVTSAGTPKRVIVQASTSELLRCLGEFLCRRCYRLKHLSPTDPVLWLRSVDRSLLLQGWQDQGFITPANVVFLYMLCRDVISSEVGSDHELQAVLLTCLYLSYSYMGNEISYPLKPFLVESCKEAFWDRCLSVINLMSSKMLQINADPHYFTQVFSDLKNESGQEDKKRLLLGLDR
# dFosB act = enhances mouse delta FosB homodimer DNA binding. hit rate 0.99% among 340,000. activation, % at 25 µM. P13346. purified delta FosB, TAMRA-CDK5 oligo fluorescence polarization; percent of positive-control signal above neutral wells. AID 493131;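 active = mean activation above about 17%, with every replicate also reaching it, limit read from the data, passing the limit was not always enough; inconclusive = only one of the two conditions met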
# Cneo AK release = causes C. neoformans cell lysis; adenylate kinase release luminescence, 4 h; normalised: neutral wells 0, clomiphene wells 100; lysis activity, % at 15 µM; hit rate 0.2% among 360,000;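 active = mean lysis activity across replicates of at least 80%, whatever share of replicates individually reach that level; inactive = mean lysis activity below 80%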
#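 Material – Cryptococcus neoformans yeast cells · Quantity – 5 × 10^6 yeast cells/mL · Buffer or medium – YPD medium · Compound – single dose · Timing – 4 h static compound exposure, 37 °C, read 1 h post-reagent · Signal – adenylate kinase release luminescence · Read-out basis – lysis from increased AK signal · Benchmarks – Clomiphene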
# Env fusion inh = blocks HIV Env-driven cell-cell fusion. inhibition, % at 12.3 µM. hit rate 1.1% among 360,000. AID 651610. HeLa-JRFL Env/CEM21 cell fusion, luciferase;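 active = mean replicate inhibition score of at least 50 and every replicate individually at or above 50; inconclusive = only one of the two criteria met; inactive = mean below 50 and not all replicates reaching 50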
# INS-1E GSIS act = primary screen for activators of insulin secretion dependent on glucose, INS-1E cells, GLuc reporter luminescence. INS-1E GLuc reporter insulin secretion, 2-3 h. activation, % at 16.6 µM. hit rate 0.61% among 370,000. AID 743287;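 active = lowest replicate activation of at least 40%, so every replicate reaches that level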
# Numbers stand for hits; – = inactive; ? = inconclusive; · = no result given; ! = not active in a repeat; [ ] = another dose, or the depositor's remark. Rows were chosen to be rich in hits. Some 2.9% of all compounds tested hit in one or more screens of this group.
SMILES,PAX8 inh HTS,CDK5 inh,dFosB act,Cneo AK release,Env fusion inh,INS-1E GSIS act
O=C(C[C@@H]1C=C[C@H](NC(=O)CN2CCOCC2)[C@H](CO)O1)NC1CCCCC1,–,·,·,–,–,–
COc1ccc(CNc2c(C(=O)O)cnc3c2cnn3C)cc1,–,–,–,–,–,–
CCOc1ccc(Nc2ccnc3cc(Cl)ccc23)cc1,–,–,–,–,–,–
O=c1[nH]nc(-c2ccccc2)c2ccccc12,–,–,–,–,–,66
COc1ccc(CN(C)C[C@H]2OCCCC[C@@H](C)Oc3ccc(NC(=O)Cc4ccccc4)cc3C(=O)N([C@H](C)CO)C[C@H]2C)cc1,–,·,·,–,–,–
C[C@H](CO)N1C[C@H](C)[C@H](CN(C)S(=O)(=O)c2ccc(F)cc2)Oc2ncc(C#CCN(C)C)cc2C1=O,–,·,·,–,–,–
CCN(CC)C(=O)c1ccc(S(=O)(=O)N2CCC(c3nc4ccccc4s3)CC2)cc1,·,–,–,–,·,·
O=C(NC1CCCCC1)[C@H]1[C@H](CO)[C@H]2Cn3c(cccc3=O)[C@H]2N1CCc1ccccc1,·,·,·,–,·,–
Cc1noc(C)c1NC(=O)Nc1ccc2c(c1)C(=O)N([C@@H](C)CO)C[C@H](C)[C@H](CN(C)S(=O)(=O)c1ccc(F)cc1)OCCCC[C@H](C)O2,–,·,·,–,55[16.7 µM],–
COc1ccc(CCNC(=O)COC(=O)c2ccc(C)s2)cc1OC,–,–,–,–,·,42
Oc1ccc(C[C@H]2CNC(=S)N2CC2CCCN2C[C@H](Cc2ccc(O)cc2)N2C[C@H](Cc3ccc(O)cc3)N(CC3CCCCCC3)C2=S)cc1 (some centres not stated),99,–,–,–,–,–
CC12CCC(=O)N1C(C(=O)OCC(=O)Nc1cccc(S(=O)(=O)N3CCCCCC3)c1)CS2 (configuration not stated),84,–,–,–,·,–
CCCCCCn1c(SCCCC)nc2c1c(=O)[nH]c(=O)n2C,·,–,–,–,·,·
Cc1ccc(C(=O)Nc2ncc([N+](=O)[O-])s2)cc1,87,–,–,–,–,·
CCOC(=O)C1CCCN(Cc2nc(N)nc(Nc3ccc(OC)cc3)n2)C1 (configuration not stated),·,–,–,–,70,–
N#Cc1cccc(-c2ccc3c(c2)[C@@H]2[C@@H](CCN2S(=O)(=O)c2ccc(F)cc2)[C@@H](CO)N3)c1,76,·,·,–,·,–
C[C@@H]1CCCCO[C@@H](CN(C)Cc2ccc(Cl)c(Cl)c2)[C@H](C)CN([C@@H](C)CO)C(=O)c2cc(NC(=O)CCC(F)(F)F)ccc2O1,88.3,·,·,–,–,–
Cc1ccc(S(=O)(=O)N2CCC(=O)N(CCOCc3cccc(Cl)c3)CC2)cc1,–,–,–,–,–,–
O=C(Cn1c2ccc(F)cc2c2nc3n(c(=O)c21)CCS3)Nc1ccc(Cl)cc1F,–,–,21,–,–,–
FC(F)(F)c1nnc2c(Sc3ccccn3)nc3ccccc3n12,114.0,–,–,–,–,·
COc1cccc(S(=O)(=O)N(C)C[C@H]2OCc3ccccc3-c3c(n(C)c4ccccc34)C(=O)N([C@H](C)CO)C[C@@H]2C)c1,66,·,·,–,–,–
COc1ccc2cc3cc(C(=O)NCCc4ccc(OC)c(OC)c4)oc3nc2c1,·,–,–,–,68,·
CN(C)CCN(C(=O)c1ccc2ccccc2c1)c1nc2c(F)cccc2s1,–,–,–,–,–,–
CCOc1ccc2nc3cc(N=Nc4ccc(N)nc4N)ccc3c(N)c2c1,·,62,?,·,·,·
CCN1CCN(S(=O)(=O)c2ccc(Cl)c(C(=O)Nc3ccccc3N3CCCC3)c2)CC1,·,–,–,–,80,–
SMILES,PAX8 inh HTS,CDK5 inh,dFosB act,Cneo AK release,Env fusion inh,INS-1E GSIS act
O=C(CCn1ccc2cc(S(=O)(=O)N3CCCC3)ccc21)NCc1cccc(F)c1,–,–,–,–,–,44.5
COc1ccc(CC(=O)OCn2nnc3ccccc3c2=O)cc1,·,–,–,–,·,–
COc1ccc(NC(=O)N(C)C[C@@H]2OCCCC[C@H](C)Oc3ccc(NC(=O)c4ccccc4)cc3C(=O)N([C@@H](C)CO)C[C@@H]2C)cc1,–,·,·,–,–,–
CCC(C)(C)n1nnnc1C(c1ccc2ncccc2c1)N1CCCCCC1 (configuration not stated),–,–,–,–,29,·
CN1c2ccc(-c3cccc(F)c3)cc2[C@@H]2[C@@H](CCN2C(=O)c2ccncc2)[C@H]1CO,–,·,·,–,·,–
CCN1C(=O)c2cccc3c(NC(=O)c4cccc(N5C(=O)CCC5=O)c4)ccc1c23,·,–,–,·,·,–
O=C(CN1C(=O)c2ccccc2S1(=O)=O)c1ccc(F)c(F)c1,64,–,–,–,–,–
CS(=O)(=O)Nc1cccc(-c2cc(NC=O)c3ncc(-c4ccc(F)c(Cl)c4)n3c2)c1,64,·,·,–,–,–
O=C(Cc1ccccn1)N[C@@H]1CC[C@@H](CCn2cc(-c3ccccc3)nn2)O[C@@H]1CO,–,·,·,–,–,–
COc1ccc(NC(=O)N(C)C[C@H]2OCCCC[C@@H](C)Oc3ccc(NC(=O)CCCN(C)C)cc3C(=O)N([C@H](C)CO)C[C@@H]2C)cc1,–,·,·,–,–,–
CN1C(=O)/C(=C\C(=O)c2cccs2)c2ccccc21,89.1,–,–,·,–,–
COCC(=O)N(C[C@H]1N[C@H](CO)[C@H]1c1ccc(-c2cccnc2)cc1)C(C)C,–,·,·,–,·,–
CO[C@@H]1CN(C)C(=O)c2cc(NC(C)=O)ccc2OC[C@@H](C)N(CCC(F)(F)F)C[C@H]1C,–,·,·,–,–,–
C[C@H](CO)N1C[C@H](C)[C@H](CN(C)Cc2ccc(C(=O)O)cc2)OCCCC[C@H](C)Oc2ccc(NC(=O)CCC(F)(F)F)cc2C1=O,·,·,·,–,–,–
COc1ccc(S(=O)(=O)N[C@H]2C=C[C@H](CC(=O)NCCc3ccncc3)O[C@H]2CO)cc1,·,·,·,–,·,–
CN1c2ccc(-c3ccccc3)cc2[C@@H]2[C@@H](CCN2C(=O)Cc2ccccc2)[C@@H]1CO,–,·,·,–,·,–
Cc1ccc(NC(=O)CSc2nnc(-c3ccc(S(=O)(=O)N4CCCC4)cc3)o2)cc1C,·,–,70.0,·,?,·
CCCNC(=O)C[C@H]1CC[C@H]2[C@@H](COC[C@@H](O)CN2S(=O)(=O)c2ccc(Oc3ccccc3)cc2)O1,–,·,·,90,–,–
CCN(CC)S(=O)(=O)c1cc(NC(=O)Cn2ncc(Cl)c(Cl)c2=O)ccc1C,93,–,–,·,–,–
COc1ccc(-c2ccc(SCC(=O)N3CCCC3)nn2)cc1OC,·,–,–,–,–,81.1

# Bioassay records from PubChem BioAssay.
